Shown are actives, neighbours in structure and some others; about 3.8% of the full set was active somewhere.
V-ATPase pHluor: yeast V-ATPase proton transport regulation by pHLuorin | 350,000 tested, 0.37% active | S. cerevisiae, pHLuorin cytosolic pH fluorescence | response, % at 10 µM; in the data active means response mostly above about 7.3%, no sharp cut-off; inactive means mostly below about 5.4%; further: actives read high
MPTP block: inhibitors of mitochondrial permeability transition pore | isolated mouse mitochondria, Ca2+ swelling absorbance, 30 min | inhibition, % at 10 µM | 360,000 tested, 1.4% active | AID 602449;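 active means inhibition of 50% or more, scaled per plate between neutral and stimulator controls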;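 further: 0% = DMSO wells given calcium and 100% = 1 mM EGTA wells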
Granule exo inh: blocks lytic granule exocytosis. inhibition, % at 10 µM. 360,000 tested, 0.66% active. TALL-104 LAMP-1 surface exposure, flow cytometry; cells stimulated with thapsigargin and PMA;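 active means inhibition above about 55%, limit read from the data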
T cell HTS: T cell immune modulators affecting CD8 T cell-vesicle binding; AID 2052; 2C CD8+ T cell-vesicle binding, flow cytometry; active compounds read low; response (vesicle binding), % at 7 µM; 330,000 tested, 0.068% active;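 active means response, share of CD8 T cells binding vesicles, and their 90th percentile fluorescence all below set limits, cut at about 80% in these data, passing the limit was not always enough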;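 further: values below 100% mean blocked vesicle binding to the CD8+ T cells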
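Test system: purified 2C TCR transgenic mouse naive CD8+ T cells. Probe or stimulus: QL9-peptide-loaded Drosophila micro-vesicles bearing Ld, ICAM-1 and B7-1. Incubation: binding step 1.5 h, 37 °C, antibody labelling 20 min, ice. Measured by: flow cytometry of vesicle-bound cells.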
rCAG binder: binds r(CAG) RNA repeats; r(CAG) RNA repeat, TO-PRO-1 dye displacement fluorescence; 370,000 tested, 1.3% active; inhibition, % at 3 µM;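 active means inhibition above the plate cutoff, the mean of all test compounds on that plate plus 3 SD, cut at about 35% in these data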;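 further: 0% = DMSO alone and 100% = 100 µM mitoxantrone as full dye displacement; higher means more dye released from RNA so lower well fluorescence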
B2AR ag: human beta-2 adrenergic receptor agonism by FAP. Am2.2-beta2AR cells, FAP receptor internalization, flow cytometry. response, % (concentration not given with the values). 340,000 tested, 0.43% active. AID 504454;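 active means response above a set limit, near 3 SD of response in nonfluorescent compounds, cut at about 42% in these data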
Target sequence (P07550 whole entry, looked up): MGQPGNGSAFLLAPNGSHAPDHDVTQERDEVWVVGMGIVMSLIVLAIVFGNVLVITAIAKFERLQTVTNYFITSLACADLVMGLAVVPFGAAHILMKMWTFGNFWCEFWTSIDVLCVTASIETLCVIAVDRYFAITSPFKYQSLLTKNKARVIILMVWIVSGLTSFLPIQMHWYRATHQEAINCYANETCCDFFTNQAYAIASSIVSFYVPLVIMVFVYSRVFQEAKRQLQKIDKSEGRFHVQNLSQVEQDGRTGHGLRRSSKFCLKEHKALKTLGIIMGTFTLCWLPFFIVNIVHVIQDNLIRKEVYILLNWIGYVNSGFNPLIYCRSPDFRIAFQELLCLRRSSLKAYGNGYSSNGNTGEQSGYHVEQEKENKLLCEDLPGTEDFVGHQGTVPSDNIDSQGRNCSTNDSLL
Granule exo CP1: blocks lytic granule exocytosis. shares compounds with Granule exo inh. TALL-104 cells, LAMP-1 externalization, flow cytometry; stimulated with PMA plus thapsigargin. inhibition, % at 10 µM. 1,500 tested, 11% active. AID 651954; in the data active means inhibition above about 60%;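 further: 0% = stimulated vehicle wells and 100% = unstimulated wells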
Starred values were filed as active, the others as inactive.

How did Cc1cc(Nc2cc(Cl)cc(Cl)c2)nc(N)n1 do in these assays?
V-ATPase pHluor: -2; MPTP block: 5; Granule exo inh: 62*; T cell HTS: 432; rCAG binder: 3; B2AR ag: -8; Granule exo CP1: -10

Results for CC(C)c1ccc(NC(=O)Nc2nc(C(C)N)cs2)cc1 (stereo not drawn) ?
MPTP block: 3; Granule exo inh: 8; rCAG binder: 33

Results for O=C(Nc1cccc2nsnc12)c1ccc(-c2cccc(Cl)c2)o1 ?
V-ATPase pHluor: -4; MPTP block: 1; Granule exo inh: 92*; T cell HTS: 405; rCAG binder: 27; B2AR ag: 1; Granule exo CP1: -6

What do the screens show for `CCCCCCCCC(c1nc2ccccc2[nH]1)N1CCN=C1c1cc2ccccc2[nH]1` (stereo not drawn)?
MPTP block: 13; Granule exo inh: 76*; rCAG binder: 10; Granule exo CP1: 45

Results for Cn1c(=O)c2[nH]c(SCC(=O)N3CCN(c4cccc(C(F)(F)F)c4)CC3)nc2n(C)c1=O ?
rCAG binder: 11

What do the screens show for `Cc1ccccc1CN1CCc2c(OCC(=O)N3CCCc4ccccc43)cccc2C1=O`?
V-ATPase pHluor: 0; MPTP block: 8; Granule exo inh: -3; T cell HTS: 289; rCAG binder: 4; B2AR ag: 10

What do the screens show for `Cc1cc(C(=O)OCC(=O)NC2CCCCC2C)c2ccccc2n1` (stereo not drawn)?
V-ATPase pHluor: 0; MPTP block: 0; Granule exo inh: -13; T cell HTS: 0; rCAG binder: 0; B2AR ag: 5

Results for CCCCC[C@H](C)N1C[C@H](COCc2ccccc2)Oc2cc(N3CC[C@@H](N(C)C)C3)ccc2S1(=O)=O ?
MPTP block: 5; Granule exo inh: 64*; rCAG binder: 2; Granule exo CP1: 42

What do the screens show for `COc1cc(CN2CCCC(N3CCN(c4ccccc4C)CC3)C2)cc(Cl)c1O` (stereo not drawn)?
V-ATPase pHluor: 2; MPTP block: 0; Granule exo inh: 57*; T cell HTS: 209; rCAG binder: -7; B2AR ag: 2; Granule exo CP1: -3

What do the screens show for `C=CCN=C1NC(c2ccccc2C(F)(F)F)C(C(=O)OC)=C(C)N1Cc1ccc(C(F)(F)F)cc1` (stereo not drawn)?
rCAG binder: 1

Results for CCOC(=S)SCC(=O)N1CCc2ccccc2C1C1C(=O)CC(C)(C)CC1=O (stereo not drawn) ?
V-ATPase pHluor: 5; MPTP block: 2; Granule exo inh: 0; T cell HTS: 191; rCAG binder: 4; B2AR ag: -3

How did O=C(O)c1ccc(-c2noc(-c3ccccc3F)n2)cc1 do in these assays?
V-ATPase pHluor: 1; MPTP block: -1; Granule exo inh: 97*; rCAG binder: 4; B2AR ag: 1; Granule exo CP1: -12

What do the screens show for `CCCCN1C[C@@H](COCc2ccccc2)Oc2cc(F)ccc2S1(=O)=O`?
rCAG binder: 1

Results for CCCCCCC(=O)NC1CCCCN(Cc2ccc(C)cc2)C1=O (stereo not drawn) ?
rCAG binder: -1

What do the screens show for `COc1ccc(N(CC(=O)NCc2ccccc2OC)S(=O)(=O)c2ccccc2)cc1`?
V-ATPase pHluor: -9; MPTP block: 1; Granule exo inh: 75*; T cell HTS: 221; rCAG binder: 0; B2AR ag: 7; Granule exo CP1: -14

What do the screens show for `CCOC(=O)c1c(CSCc2ccccc2)oc2ccc(O)c(CN(C)C)c12`?
V-ATPase pHluor: 0; MPTP block: 5; Granule exo inh: 85*; T cell HTS: 417; rCAG binder: 12; B2AR ag: 13; Granule exo CP1: 36

How did Cc1ccc(-c2cc(-c3nnc(SCC(=O)Nc4nccs4)n3N)[nH]n2)cc1 do in these assays?
rCAG binder: 8

Results for Cc1ccc(S(=O)(=O)N2CCCC2C(=O)N2CCN(c3ccccc3)CC2)cc1C (stereo not drawn) ?
rCAG binder: -1

What do the screens show for `COc1ccc(CCNC(=O)C2CC3Cn4c(nc5cc(Cl)c(Cl)cc54)C3N2C)cc1` (stereo not drawn)?
V-ATPase pHluor: -3; MPTP block: -1; Granule exo inh: 83*; T cell HTS: 256; rCAG binder: -3; B2AR ag: -7; Granule exo CP1: -13

Results for CCOC(=O)Cc1csc(-n2sc3ccccc3c2=O)n1 ?
V-ATPase pHluor: 3; MPTP block: -1; Granule exo inh: 78*; T cell HTS: 166; rCAG binder: 20; B2AR ag: 2; Granule exo CP1: 36

How did CCOc1ccccc1CNC(=O)C1CCCN(c2nnc(C)c3c(C)n(-c4ccccc4)nc23)C1 (stereo not drawn) do in these assays?
V-ATPase pHluor: 3; MPTP block: 2; Granule exo inh: 72*; T cell HTS: 255; rCAG binder: -9; B2AR ag: 8; Granule exo CP1: 9

What do the screens show for `COC(=O)[C@]12C[C@H](CC(=O)NCCCCc3ccccc3)C(=O)N(CCC3=CCCCC3)C1=C[C@H](COCc1ccccc1)O[C@@H]2C`?
rCAG binder: 7

Results for COc1ccc(C(=O)N/C(=C\c2ccco2)C(=O)OCc2ccco2)cc1 ?
V-ATPase pHluor: -1; MPTP block: 4; Granule exo inh: -8; T cell HTS: 396; rCAG binder: 10; B2AR ag: -1

What do the screens show for `COc1ccc(-c2nc(CN3CCN(c4cc(C)nc(C)c4)CC3)c(C)o2)c2ccccc12`?
V-ATPase pHluor: 2; MPTP block: -2; Granule exo inh: 58*; T cell HTS: 457; rCAG binder: 8; B2AR ag: 34; Granule exo CP1: 36

How did O=C(NCc1ccco1)Nc1c(Cl)cc(Cl)cc1Cl do in these assays?
rCAG binder: 2

What do the screens show for `O=C(NCc1ccc(C(=O)N2CCCC2)cc1)c1cccc(Br)c1`?
rCAG binder: 2

How did COc1cc(/C=C2\SC(=O)N(c3ccc(Cl)cc3)C2=O)cc([N+](=O)[O-])c1O do in these assays?
V-ATPase pHluor: -2; MPTP block: 2; Granule exo inh: 2; rCAG binder: 34; B2AR ag: 5

What do the screens show for `O=C(CSc1nc2ccccc2[nH]1)Nc1cc(C(F)(F)F)ccc1N1CCOCC1`?
V-ATPase pHluor: 2; MPTP block: 3; Granule exo inh: 62*; T cell HTS: 411; rCAG binder: 0; B2AR ag: -10; Granule exo CP1: -3

Bioassay records (PubChem)
